Results: paper PMC4291750 (Journal of the American Chemical Society, 2014)

Key:
[1] = system: PSMA-coated beads phagocytosed by IFN-γ-primed U937 cells; test: Bead phagocytosis assay; assay type: cell-based
How it was run: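 Effectors were U937 cells primed 72 h with IFN-γ (final 2 ng/mL, medium changed daily) and stained with DiD (final 1.9 μM, 30 min, 37 °C). Targets were 6 μm fluorescent streptavidin beads loaded with avi-tagged PSMA. 4×10^4 beads and 10^5 effectors (E:T 2.5:1) in phenol-free RPMI/10% low-IgG FBS, ±test compound ±competitor (PSMA ligand or anti-FcγRI antibody). Spun 200 rcf 2 min, 37 °C 1 h, stopped on ice, flow cytometry. % targets phagocytosed minus no-compound background; mean of ≥duplicates ±SD.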

[2] = system: PSMA-expressing RM1.PGLS cells phagocytosed by IFN-γ-primed U937 cells; test: Cell phagocytosis assay; assay type: cell-based, murine
How it was run: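 RM1.PGLS targets were stained adherent with DiO (final 1.9 μM), detached with 0.5 mM EDTA/EGTA and checked by trypan blue. 1.25×10^4 targets and 10^5 IFN-γ-primed, DiD-stained U937 (E:T 8:1; range 2:1–20:1 also tested) in Assay Media, ±test compound ±inhibitors. Spun 200 rcf 2 min, 1 h at 37 °C, then flow cytometry. % targets phagocytosed minus background. Imaging-cytometry counterpart: formaldehyde-fixed, CD14/CD11b-APC plus Hoechst, events scored as cup or engulfment. Dunnett ANOVA versus no compound.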

[3] = system: IFN-γ-primed U937 cells with PSMA-coated beads; test: ROS production; assay type: cell-based
How it was run: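 U937 cells primed 72 h with IFN-γ (final 2 ng/mL, daily medium change). 3×10^5 cells/mL in phenol-free RPMI/10% low-IgG FBS mixed with test compound, with or without 10^5 PSMA-coated beads/mL. 2.5 mM lucigenin solution added (stock). Plate spun 200 rcf 2 min. Chemiluminescence read every 2 min for 60–90 min; peak luminescence taken. Mean of ≥duplicates ±SD.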

[4] = system: isogenic PSMA-negative RM1 tumor line; test: Cell phagocytosis assay, PSMA-negative control; assay type: cell-based, murine; details: U937 effector cells
RM1-hPSMA cells = test: Compound cytotoxicity assay; assay type: cell-based, murine; details: cell index over 24 hours, vs 1% DMSO
How it was run: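 12 500 RM1-hPSMA cells per well were plated 36 h beforehand in DMEM (4.5 g/L glucose, 10% FBS, pen/strep, 2 mM glutamine, 1 mM pyruvate). Impedance cell index was recorded at 37 °C, 5% CO2, with cell-free medium as background. At time 0 medium was replaced with test compound at various concentrations, 1% DMSO vehicle or 3% Triton. Readings every 2 min for 3 h, then every 10 min for 21 h.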

SMILES | effect of competitor on SyAM-P3-induced bead phagocytosis ([1]; 50 nM SyAM-P3) | effect of competitor on SyAM-P1-induced bead phagocytosis ([1]; SyAM-P1-induced effector responses) | effect of competitor on SyAM-P3-induced cell phagocytosis ([2]; RM1.PGLS targets) | ROS production in the absence of target beads ([3]; no PSMA-labeled beads) | superoxide burst response ([3]; with PSMA-coated beads, lucigenin chemiluminescence) | phagocytosis of PSMA-coated beads, comparison between SyAMs ([1]; primed U937 effector cells) | phagocytosis of PSMA-expressing RM1.PGLS cells ([2]; U937 effector cells) | phagocytosis of PSMA-negative RM1 cells [4] | cytotoxicity in the absence of effector cells (RM1-hPSMA cells)
O=C(O)CCC(CP(=O)(O)O)C(=O)O (stereo not drawn) [2-PMPA] | suppressed in a concentration-dependent manner | abrogated | suppressed | – | – | – | – | – | –
CC(=O)N[C@H](C(=O)N[C@@H](CC(N)=O)C(=O)N[C@@H](CO)C(=O)N[C@H]1CSSC[C@@H](C(=O)NCC(=O)N[C@@H](CC(=O)O)C(=O)N[C@@H](CC(=O)O)C(=O)N[C@@H](CCCCNC(=O)CCCC(=O)NCCOCCOCCOCC(=O)NCCCC[C@H](NC(=O)COCCOCCOCCNC(=O)CCCC(=O)NCCCC[C@H](NC(=O)[C@H](CC(=O)O)NC(=O)[C@H](CC(=O)O)NC(=O)CNC(=O)[C@@H]2CSSC[C@H](NC(=O)[C@H](CO)NC(=O)[C@H](CC(N)=O)NC(=O)[C@@H](NC(C)=O)C(C)C)C(=O)N[C@@H](CC(C)C)C(=O)N[C@@H](CC(C)C)C(=O)N[C@@H](CC(C)C)C(=O)N3CCC[C@H]3C(=O)N[C@@H](CC(N)=O)C(=O)N[C@@H](CC(C)C)C(=O)N[C@@H](CC(C)C)C(=O)NCC(=O)N2)C(=O)N[C@@H](CCCCNC(=O)CCCC[C@@H]2SC[C@@H]3NC(=O)N[C@@H]32)C(N)=O)C(=O)NCc2cn(-c3cc(C(=O)NCCCCCC(=O)NCCCCCC(=O)NCCCCCC(=O)NCCCCCC(=O)NCCCCCC(=O)NCCCCCC(=O)NCc4cn(CCCC[C@H](NC(=O)N[C@@H](CCC(=O)O)C(=O)O)C(=O)O)nn4)cc(C(=O)NCCCCCC(=O)NCCCCCC(=O)NCCCCCC(=O)NCCCCCC(=O)NCCCCCC(=O)NCCCCCC(=O)NCc4cn(CCCC[C@H](NC(=O)N[C@@H](CCC(=O)O)C(=O)O)C(=O)O)nn4)c3)nn2)C(=O)N[C@@H](CCCCNC(=O)CCCC[C@@H]2SC[C@@H]3NC(=O)N[C@@H]32)C(N)=O)NC(=O)CNC(=O)[C@H](CC(C)C)NC(=O)[C@H](CC(C)C)NC(=O)[C@H](CC(N)=O)NC(=O)[C@@H]2CCCN2C(=O)[C@H](CC(C)C)NC(=O)[C@H](CC(C)C)NC(=O)[C@H](CC(C)C)NC1=O)C(C)C [SyAM-P3] | – | – | – | required the presence of PSMA-labeled beads | both more potent and more efficacious than earlier-generation molecules | both more potent and more efficacious than earlier-generation molecules | significant levels of target cell phagocytosis | only minimal levels of phagocytosis | non-cytotoxic
